RGS4 inh = RGS4 inhibitors, primary screen, cell-based, HEK293 M3R inducible RGS4, calcium flux; Regulator of G-protein signaling 4 (Homo sapiens), P49798; 310,000 tested, 0.45% active; B-score at 10 µM; Fluo-4 calcium flux; stronger effect = higher value; triggered by carbachol at its EC20;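 active = B-score, a plate-corrected calcium signal, over three deviations above library mean, with baseline fluorescence within five deviations of library mean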;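 note: RGS4 expression induced by doxycycline in cells with stable M3 receptor; B-score is computed from the integrated fluorescence ratio over baseline after carbachol; higher B-score means a larger calcium signal and so more RGS4 inhibition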
Target sequence (P49798 whole entry, looked up): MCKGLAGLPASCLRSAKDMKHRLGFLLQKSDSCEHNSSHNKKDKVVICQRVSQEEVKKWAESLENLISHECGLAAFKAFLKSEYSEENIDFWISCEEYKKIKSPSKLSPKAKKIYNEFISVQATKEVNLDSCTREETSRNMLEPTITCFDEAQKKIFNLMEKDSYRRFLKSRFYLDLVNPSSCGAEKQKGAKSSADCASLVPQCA
RGS4 pot = RGS4 potentiators or activators, primary screen, cell-based, HEK293 M3R inducible RGS4, calcium flux. 310,000 tested, 0.92% active. carbachol calcium flux Fluo4; stronger effect = lower value. B-score at 10 µM;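 active = B-score of the integrated calcium signal more than 4 SD below the library mean, with starting fluorescence not abnormally high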;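 note: negative B-score means reduced calcium response which marks RGS4 activation or potentiation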
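Material: M3R-expressing HEK293 line, RGS4 induced by doxycycline | Schedule: Overnight RGS4 induction, 30 min dye load 37 °C, 20 min compound RT | Measured by: Fluo4 fluorescence kinetic imaging of calcium | Read-out: Integrated calcium ratio converted to B score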
MrgX1 ag = agonists of human MrgX1 receptor, primary screen, HEK293 cells, Fluo-4 calcium flux; Mas-related G-protein coupled receptor member X1 (Homo sapiens), Q96LB2; Fluo-4 calcium fluorescence, agonist mode; stronger effect = higher value; B-score at 10 µM; 310,000 tested, 0.44% active; AID 588627, 2011;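 active = calcium response B-score plate-corrected fluorescence ratio at least 3 library SD, with starting fluorescence B-score inside 5 SD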
Target sequence (Q96LB2 whole entry, looked up): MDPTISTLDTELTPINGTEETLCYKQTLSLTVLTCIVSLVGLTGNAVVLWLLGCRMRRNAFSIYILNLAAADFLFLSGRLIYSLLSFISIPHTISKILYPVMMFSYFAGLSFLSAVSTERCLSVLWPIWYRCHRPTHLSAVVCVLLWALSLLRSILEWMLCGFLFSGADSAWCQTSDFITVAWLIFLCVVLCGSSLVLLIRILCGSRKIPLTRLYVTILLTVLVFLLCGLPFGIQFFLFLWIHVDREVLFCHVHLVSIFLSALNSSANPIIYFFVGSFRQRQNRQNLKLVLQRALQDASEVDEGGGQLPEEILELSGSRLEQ
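Assay system: MrgX1-expressing HEK293 cells / Amount: fifteen thousand cells per well / Doses: test compound in the initial addition of three / Timing: cells plated overnight, dye loaded 0.5 h 37 °C, 0.5 h room temperature / Technique: kinetic calcium dye fluorescence, Fluo-4 NW / Control set: positive and negative controls per plate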
MrgX1 allo act = positive allosteric modulators of MrgX1, primary screen, HEK293 cells, Fluo-4 calcium flux; Mas-related G-protein coupled receptor member X1 (Homo sapiens), Q96LB2; FDSS; stronger effect = higher value; B-score at 10 µM; 310,000 tested, 0.63% active;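 active = plate-corrected calcium response at least 3 library SD above typical, normal starting fluorescence, not activating the receptor alone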;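 note: compound read alongside a low EC10 to EC30 dose of BAM8-22 agonist; peak minus trough fluorescence over baseline measured at the second addition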
MrgX1 antagonist = antagonists of human MrgX1 receptor, primary screen, HEK293 cells, Fluo-4 calcium flux; Mas-related G-protein coupled receptor member X1 (Homo sapiens), Q96LB2; BAM8-22 antagonism; stronger effect = lower value; B-score at 10 µM; 310,000 tested, 1.3% active;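 active = calcium-response B-score plate-corrected more than 3 library SD below zero, starting fluorescence within 5 deviations, no agonist response on first addition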;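 note: peak minus trough fluorescence over baseline after final BAM8-22 challenge near maximal dose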
RGS4 inh valid = enhanced carbachol calcium response, M3R/RGS4 cells, RGS4 inhibitor project, cell-based, validation screen, HEK293 M3R/RGS4, calcium flux; calcium response, % at 10 µM; shares compounds with RGS4 inh; AID 492999, 2010; carbachol calcium Fluo-4 fluorescence; carbachol added at its EC20; 0 = buffer wells, 100 = carbachol control; 1,700 tested, 65% active;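 active = duplicate-averaged calcium response above the buffer-only control mean plus 5 SD of those controls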;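 note: integrated fluorescence ratio F max minus min over baseline F0; higher response in RGS4-induced cells means RGS4 inhibition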
RGS4 uninduced = carbachol calcium response in non-induced M3R cells, confirmation, counter-screen for RGS4 inhibitor project, cell-based, HEK293 M3R | shares compounds with RGS4 inh | 1,900 tested, 20% active | AID 493000, 2010 | carbachol calcium Fluo-4; submaximal (EC20) carbachol stimulus; buffer wells 0%, carbachol control wells 100% | activity (percent), % at 10 µM; call rule not given here;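 note: RGS4 induction absent so cells express M3R without RGS4; higher means more calcium signal and flags a non-specific hit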
RGS4 inh ctr2 = second RGS4 inhibitor counter-screen in uninduced cells lacking carbachol; shares compounds with RGS4 inh; AID 493001; calcium response (agonist-mode artifact), % at 10 µM; 1,900 tested, 22% active; HEK293 M3R/RGS4 non-induced, Fluo-4 calcium, no carbachol; normalised: buffer wells 0%, carbachol wells 100%;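 active = duplicate-averaged calcium rise in uninduced cells above buffer wells' mean plus 5 SD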
Of the large screens only hits and unclear results are named; the others gave an inactive call (follow-up assays come after a bar, where shown). A selection: hits, their analogues and other compounds. The true share with any hit is near 3.5%.

COc1cc(OC)c(C(=O)CCCN2CCCC2)c(OC)c1	none
O=C(/C=C/c1ccccc1Cl)c1ccc(O)cc1	none
CC(=O)/C(=C/c1ccccc1)C(=O)Nc1ccccc1C	RGS4 inh 28 | RGS4 inh valid 64% | RGS4 uninduced 64% | RGS4 inh ctr2 inactive
O=C1/C(=C/c2cccnc2)Sc2ccccc21	RGS4 inh 7.9, MrgX1 ag 47 | RGS4 inh valid 42% | RGS4 uninduced 46% | RGS4 inh ctr2 32%
CCn1c2ccccc2c2cc(NC(=O)CSc3nnc(-c4ccc(OC)cc4)n3N)ccc21	RGS4 inh 5.3 | RGS4 inh valid 10% | RGS4 uninduced inactive | RGS4 inh ctr2 inactive
COc1ccc(C2=Nn3c(nnc3-c3ccccc3)SC2)cc1OC	none | RGS4 uninduced inactive | RGS4 inh ctr2 inactive
Cc1ccc(-n2nc3c(=O)n(CC(=O)NCc4cccs4)nc(C)c3c2C)cc1	RGS4 inh 4.9 | RGS4 inh valid inactive | RGS4 uninduced inactive | RGS4 inh ctr2 inactive
Cc1cc(C)cc(NC2=NCC(=O)N2Cc2ccccc2)c1	RGS4 inh 5.35 | RGS4 inh valid inactive | RGS4 uninduced inactive | RGS4 inh ctr2 inactive
O=C(COC(=O)/C=C/c1cccs1)Nc1nc(-c2ccccc2)cs1	RGS4 inh 15 | RGS4 inh valid 50% | RGS4 uninduced 53% | RGS4 inh ctr2 inactive
Nc1nc(NCCN2CCOCC2)nc(NCc2ccccc2)c1[N+](=O)[O-]	none
Oc1ccc(-c2nc3c4c(ncn3n2)-c2ccccc2CC42CCCC2)cc1	none
COc1cccc(NC(=O)/C=C/c2ccco2)c1	none
O=C(O)CN1C(=O)/C(=C/C=C/c2ccccc2)SC1=S	none
O=[N+]([O-])c1c(NCCCO)cc(Sc2nc3ccccc3s2)c2nonc12	RGS4 inh 4.7 | RGS4 inh valid 9.5% | RGS4 uninduced inactive | RGS4 inh ctr2 150%
CCOC(=O)c1c(NC(=O)CSc2nc3ccc(OC)cc3[nH]2)sc2c1CC(C)(C)NC2(C)C	none
CCCCC1=CC2=C(c3ccco3)C(=O)C(C)(OC(=O)c3ccc(OC)cc3)C(=O)C2=CN1Cc1ccco1 (centres undefined)	MrgX1 antagonist -4.63 | RGS4 inh valid inactive | RGS4 uninduced inactive | RGS4 inh ctr2 inactive
COc1ccc(OCC(=O)N/N=C2\CCc3ccccc32)cc1	none
O=c1[nH][nH]c(-c2ccccc2O)c1C(C[N+](=O)[O-])c1ccc(Cl)cc1Cl (centres undefined)	RGS4 inh 6.2 | RGS4 inh valid inactive | RGS4 uninduced inactive | RGS4 inh ctr2 inactive
CCOC(=O)[C@@H]1[C@H]2COc3ccccc3[C@@H]2N2C(=O)N(c3ccc(Cl)cc3)C(=O)[C@]12C	none | RGS4 inh valid inactive | RGS4 uninduced inactive | RGS4 inh ctr2 inactive
O=C(/C=C/c1cccc(F)c1)Nc1ccc(S(=O)(=O)Nc2ncccn2)cc1	RGS4 inh 5.1 | RGS4 inh valid 7.0% | RGS4 uninduced inactive | RGS4 inh ctr2 inactive
CCCC(NC(=O)COc1cc2c(c3oc(=O)cc(C)c13)CCC(C)(C)O2)C(=O)O (centres undefined)	none | RGS4 inh valid inactive | RGS4 uninduced inactive | RGS4 inh ctr2 inactive
CN(CC(=O)Nc1ccc(Cl)c(C(F)(F)F)c1)C(=O)Cc1c[nH]c2ccccc12	RGS4 inh 5.9 | RGS4 inh valid 18% | RGS4 uninduced inactive | RGS4 inh ctr2 inactive
COc1ccc(Oc2ccccc2/C=N/O)cc1	none
O=C1NC(=O)/C(=C/c2ccc(-c3cc(C(=O)O)ccc3Cl)o2)S1	RGS4 inh 6.16 | RGS4 inh valid 12.5% | RGS4 uninduced inactive | RGS4 inh ctr2 inactive
N#C/C(=C/c1ccc(O)cc1)C(=O)NCc1ccc(Cl)cc1	none | RGS4 inh valid inactive | RGS4 uninduced inactive | RGS4 inh ctr2 inactive
Cc1ccc(Cn2cccc2/C=C2/C(=N)N3C=CSC3=NC2=O)cc1	none | RGS4 inh valid inactive | RGS4 uninduced inactive | RGS4 inh ctr2 inactive
O=c1nc(N2CCCCC2)nc(Nc2ccccc2)[nH]1	none | RGS4 inh valid inactive | RGS4 uninduced inactive | RGS4 inh ctr2 inactive
CCOC(=O)C(C)/C(C)=N/NC(N)=S (centres undefined)	RGS4 inh 17 | RGS4 inh valid 54% | RGS4 uninduced inactive | RGS4 inh ctr2 inactive
Cc1cc(C)c2sc(NNC(=O)c3ccc(S(=O)(=O)N4CCc5ccccc5C4)cc3)nc2c1	none | RGS4 uninduced inactive | RGS4 inh ctr2 inactive
CC(=O)c1c(C)oc2c1cc(NS(=O)(=O)c1ccc(C(=O)O)cc1)c1ccccc12	none | RGS4 uninduced inactive | RGS4 inh ctr2 inactive
CCn1nnc2cc(C(=O)NCCc3ccccc3F)ccc21	none
c1cc2c3c(cccc3c1)C(N1CCCCC1)=N2	none
COCC(=O)Nc1cc(C(=O)Nc2cccc(C)c2C)ccc1Cl	none
Clc1cccc(-c2nc(NCc3cccnc3)c3ccccc3n2)c1	none
O=c1cc(-c2ccc(O)c(O)c2)oc2cc(O)cc(O)c12	none
c1ccc(Nc2nc(N3CCCCC3)nc(N3CCCCC3)n2)cc1	RGS4 inh 5.2 | RGS4 inh valid 26% | RGS4 uninduced inactive | RGS4 inh ctr2 inactive
CCOc1cc(/C=C2/SC(=S)NC2=O)ccc1OC(=O)c1ccco1	none
CCN(CC)CCN(C(=O)c1ccc2c(c1)CCCC2)c1nc2ccc(OC)cc2s1	none | RGS4 inh valid inactive | RGS4 uninduced inactive | RGS4 inh ctr2 inactive
COc1ccc(CCN2C(=O)c3[nH]nc(-c4ccccc4O)c3C2c2cccc(Cl)c2)cc1 (centres undefined)	none
O=C1/C(=C/c2cccc(Br)c2)SC(=S)N1CCC(=O)N(CCO)c1ccccc1	RGS4 inh 5.3 | RGS4 inh valid 16% | RGS4 uninduced 34% | RGS4 inh ctr2 inactive
CCCCOc1ccc(C(=O)OCC(=O)N2CCOCC2)cc1	none
COc1ccc2c(C)cc(SCC(=O)Nc3ccc(Cl)cn3)nc2c1	none
O=C(Cc1cccs1)N1CCC(c2nc3c(nnn3Cc3ccc(F)cc3)c(=O)[nH]2)CC1	none | RGS4 inh valid inactive | RGS4 uninduced inactive | RGS4 inh ctr2 inactive
Cc1ccc(C(C2=C(O)CC(C)(C)CC2=O)C2C(=O)CC(C)(C)CC2=O)s1 (centres undefined)	RGS4 inh 13.7 | RGS4 inh valid 35.0% | RGS4 uninduced 44.0% | RGS4 inh ctr2 inactive
CCOP(=O)(OCC)/C(C#N)=C/c1ccc([N+](=O)[O-])cc1	RGS4 inh 7.4 | RGS4 inh valid 14% | RGS4 uninduced inactive | RGS4 inh ctr2 inactive
